Only some compounds are listed: those with a hit (about 4.9% of all), similar ones and a draw of the others.
HSF1 inh – HSF1 inhibition; NIH3T3-HGL HSE-luciferase, MG132-induced, luminescence 8 h; stronger effect = lower value; activity change, negative = inhibition, % at 7.5 µM (by protocol); 300,000 compounds, 0.77% hits;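 active = more than half of replicate wells show activity change below -50%, luminescence cut by over half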;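 note: luciferase reports HSF-1 transcriptional activity via heat shock element; 0% = median of DMSO wells and -100% = zero luminescence signal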
PHOSPHO1 inh – PHOSPHO1 (human) inhibition | recombinant PHOSPHO1, absorbance phosphatase assay | inhibition, % at 13.3 µM | AID 1565 | 290,000 compounds, 1.1% hits; in the data active = inhibition above about 60%
HSF1 activator – increases HSF-1 driven luciferase reporter signal | NIH3T3-HGL HSF-1 luciferase reporter, MG132, 8 h; 100% = twice DMSO control signal | 300,000 compounds, 1.7% hits | AID 504408 | activation, % at 9 µM;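 active = mean replicate activation of at least 50% with a set share of replicates each reaching 50%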;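 note: 0% = median of the neutral control wells and 100% = twice that signal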
CHT inh – inhibitors of human choline transporter CHT. B-score at 10 µM. CHT-expressing cells, membrane potential dye, choline response; stronger effect = lower value. 310,000 compounds, 0.86% hits;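 active = B-score over 3 SD under the library average, and starting fluorescence ratio not unusually high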;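 note: choline stimulus applied at its EC90 after an EC20 pre-addition; B-score computed on integrated fluorescence ratio after choline addition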
Target sequence (Q9GZV3 whole entry, looked up): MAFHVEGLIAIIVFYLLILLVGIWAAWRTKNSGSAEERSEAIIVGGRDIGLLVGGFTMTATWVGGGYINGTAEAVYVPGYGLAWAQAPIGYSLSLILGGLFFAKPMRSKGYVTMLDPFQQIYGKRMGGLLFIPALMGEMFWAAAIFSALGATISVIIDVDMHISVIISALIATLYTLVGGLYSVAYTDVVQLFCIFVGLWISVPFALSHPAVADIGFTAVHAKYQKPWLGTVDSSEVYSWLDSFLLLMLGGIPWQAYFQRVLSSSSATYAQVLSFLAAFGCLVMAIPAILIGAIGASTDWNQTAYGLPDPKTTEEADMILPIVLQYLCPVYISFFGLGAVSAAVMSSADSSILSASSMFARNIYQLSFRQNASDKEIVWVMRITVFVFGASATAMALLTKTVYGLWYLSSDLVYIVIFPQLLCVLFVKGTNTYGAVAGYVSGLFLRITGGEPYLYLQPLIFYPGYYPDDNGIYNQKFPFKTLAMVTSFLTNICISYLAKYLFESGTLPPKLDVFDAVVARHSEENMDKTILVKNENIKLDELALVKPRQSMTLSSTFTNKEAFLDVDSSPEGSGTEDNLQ
Hep lipid drop – hepatic lipid droplet formation modulation; AML12 mouse hepatocytes, oleate lipid droplets, BODIPY imaging; inhibition, % at 6.5 µM; 240,000 compounds, 0.4% hits;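 active = lipid droplet intensity inhibited by at least 50%, with more than 500 cells counted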
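Test system: AML12 hepatocytes (mouse); reagent: oleate loading, 100 µM; dosing: one dose, 6.5 µM compound; incubation: overnight exposure; signal: fluorescence imaging, 20x objective, two fields per well; read-out basis: % inhibition of corrected integrated BODIPY droplet signal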
CHT allo act – allosteric activators of human choline transporter CHT; 310,000 compounds, 0.49% hits; Q9GZV3; CHT-expressing cells, membrane potential dye, choline EC20; stronger effect = higher value; LV-AA mutant CHT in HEK293 cells; B-score at 10 µM;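 active = initial fluorescence not abnormally high and integrated response B-score, plate-corrected, over 3 SD above library mean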
The depositor's hits bear a star; i = inactive; / = no result given.

SMILES	HSF1 inh	PHOSPHO1 inh	HSF1 activator	CHT inh	Hep lipid drop	CHT allo act
C/C(=N/N=C/c1ccccc1O)c1ccccc1O	9.2	19.7	-5.4	i	-1.1	i
COc1ccc(CC(=O)N(Cc2ccccc2)c2ccc(C)cc2)cc1S(=O)(=O)N1CCOCC1	14.7	/	-1.4	i	/	i
COc1ccc(N2C(=O)c3ccccc3C2=O)cc1	5.3	8.0	32.2	i	3.6	i
O=C(Cn1c(/C=C/c2ccccc2)nc2ccccc21)Nc1ccc(F)cc1	38.6	8.4	56.8*	i	-54.0	i
Cc1ccc2[nH]c(=O)c(CNC(C)C)cc2c1	-3.4	62.1*	1.0	i	/	i
COC(=O)C1=C(C(=O)OC)[C@@H]2N(Cc3ccccc3)c3ccccc3[C@@]23C[C@@H](C(=O)OC)N(C(=O)COCc2ccccc2)C3=N1	4.8	-4.3	-13.3	i	/	i
COc1ccc(Cn2c(=O)[nH]c3cc(C(=O)N4CCN(c5ccccn5)CC4)ccc3c2=O)cc1	-0.9	16.5	-7.1	i	-11.9	i
O=C(COc1ccccc1)Nc1nnc(S(=O)(=O)N2CCCCCC2)s1	-71.0*	20.2	-77.6	i	11.0	i
COCCn1c(SCc2ccc(F)cc2)nc2ccccc2c1=O	-1.8	18.5	-1.8	i	-6.1	i
COc1ccc(OC)c(C(=O)/C=C/c2ccccc2C(F)(F)F)c1	158.5	48.1	212.0*	i	/	i
Cc1cc(=O)oc2c(C)c(OC(C)C(=O)NCC(O)c3ccccc3)ccc12 (configuration not stated)	15.2	39.9	51.3*	i	16.1	i
O=C(CCN1C(=O)/C(=C/c2ccc(F)cc2)SC1=S)NCCCn1ccnc1	-58.5*	10.3	-69.3	i	-17.4	i
Cc1ccccc1C(=O)NCCSc1ccccc1	28.9	-1.2	53.9*	i	-19.1	i
CCCn1c(=O)c(C(=O)NC(C)c2ccccc2)c(O)c2ccccc21 (configuration not stated)	-3.9	40.1	-5.9	i	-15.4	i
Cc1cc(Cl)ccc1-n1c(-c2cccnc2)n[nH]c1=S	-12.2	78.2*	4.3	i	3.6	i
COc1ccc(C(=O)NC(=S)Nc2ccc(CN3CCCCC3)cc2)cc1Cl	16.7	46.6	58.7*	i	15.7	i
CCC(=O)NC(=S)Nc1ccc(NC(=O)COc2ccc(Cl)cc2Cl)cc1	30.9	-53.0	52.7*	i	/	i
CC1CC2C3CCC4=CC(=O)C=CC4(C)[C@@]3(Cl)C(O)CC2(C)C1(O)C(=O)CO (some centres not stated)	-48.8	/	-58.0	i	/	i
N#Cc1c(-c2ccncc2)c2c([nH]c1=S)CCCC2	-3.1	76.8*	-8.6	i	/	i
O=C(Cc1ccccc1[N+](=O)[O-])OCN1C(=O)c2ccccc2C1=O	18.6	37.6	17.3	i	-4.5	i
CCc1nnc(NC(=O)CSc2nnc(-c3ccccc3NC(=O)c3ccccc3)o2)s1	13.3	68.0*	11.5	i	/	i
Cc1sc(-n2c(C)cc(/C=N/n3cnnc3)c2C)c(C#N)c1C	1.4	84.3*	11.5	i	/	i
O=C(O)c1ccc(N2C(=O)CC(N3CCN(c4cccc(Cl)c4)CC3)C2=O)cc1 (configuration not stated)	-11.6	23.5	-8.1	i	-3.0	i
Cc1ccc(CNS(=O)(=O)c2ccc3c(c2)OCCO3)cc1	-10.2	-5.0	-17.4	i	-2.4	i
CCn1cnc2sc(-c3ccccc3)cc2c1=O	29.7	-11.8	49.7	i	-2.4	i
SMILES	HSF1 inh	PHOSPHO1 inh	HSF1 activator	CHT inh	Hep lipid drop	CHT allo act
Cn1c(=O)c2c(nc(CN3CCN(c4ccccc4)CC3)n2CCc2ccccc2)n(C)c1=O	0.6	/	-14.9	i	/	i
COc1cccc(NC(=O)CN2C(=O)COc3ccc(S(=O)(=O)N4CCC(C)CC4)cc32)c1	53.4	41.2	86.4*	i	-4.7	i
O=C(N/N=C/c1cn(-c2cccs2)nc1-c1ccccc1)c1ccc(O)cc1	21.1	11.8	57.1*	i	-40.9	i
Cc1cc(C(=O)CSc2nnc(Nc3ccccc3)s2)c(C)n1CC1CCCO1 (configuration not stated)	8.0	89.5*	15.8	i	/	i
CC1SCCN1S(=O)(=O)c1ccc2ccccc2c1 (configuration not stated)	2.7	-4.4	9.0	i	2.4	i
COc1ccc(N2CCN(C(=O)Cc3ccc(-n4c(=O)[nH]c5ccccc5c4=O)cc3)CC2)cc1	-57.6*	-16.5	-68.8	i	19.1	i
Cc1occc1C(=O)N=Nc1c(O)[nH]c2ccc(Br)cc12	19.8	3.4	50.2*	i	-5.1	i
Cc1cccc(Nc2nc(-c3cccs3)cs2)n1	33.9	-3.3	48.4	i	-3.7	i
CCCc1cc(=O)oc2cc(C)cc(OC(C)C(=O)NCCCn3ccnc3)c12 (configuration not stated)	-1.2	26.6	10.4	i	-0.4	i
CCOC(=O)c1cc2c(ccn2C)n1CC(=O)N1CCN(c2ccccc2)CC1	4.6	15.5	38.1	i	/	i
CC(C)(C)C(=O)NC(=S)NNC(=O)c1sc2ccccc2c1Cl	-68.8*	-37.9	-75.2	i	-21.9	i
COc1ccc(C)cc1NC(=O)CSc1nnc2ccc(-c3ccncc3)nn12	-3.4	/	-2.4	i	/	i
Cc1cccc(N=Cc2cc3c(cc2[N+](=O)[O-])OCO3)c1	0.1	-134.9	0.4	i	/	i
Cc1cc(C)cc(Nc2ccc(C(=O)O)cc2[N+](=O)[O-])c1	-1.6	20.3	5.0	i	-0.7	i
O=C(Nc1ccc(S(=O)(=O)N2CCCCCC2)cc1)c1[nH]ncc1[N+](=O)[O-]	88.8	27.0	106.6*	i	0.2	i
CC(C)c1ccc(NC2(C#N)C(=O)Nc3ccccc32)cc1 (configuration not stated)	-60.9*	36.9	-67.1	i	/	i
CCCCNS(=O)(=O)c1ccc2nc(SCC(=O)N3CC(C)OC(C)C3)[nH]c2c1 (configuration not stated)	-5.3	75.3*	-13.4	i	-0.5	i
CC1C=Cc2ccccc2N1C(=O)c1ccccc1 (configuration not stated)	-63.1*	18.4	-70.3	i	/	i
COC(=O)c1ccccc1NC(=O)c1cc2nc(C3CC3)cc(C(F)(F)F)n2n1	-8.4	-31.6	5.3	i	/	i
CC(=O)N1CCC2(CC1)C/C(=N\NC(=S)Nc1ccccc1F)c1cc(O)ccc1O2	-52.4*	-62.3	-58.3	i	-2.2	i
Cn1c(=O)n(CCOc2ccc(Cl)cc2Cl)c2ccccc21	-12.5	1.9	-13.4	i	5.7	i
COC(=O)c1[nH]c2ccccc2c1NC(=O)CN1CCCCCC1	2.4	65.3*	0.1	i	/	i
O=C(Nc1ccc2ccccc2c1)c1cccc(F)c1	39.2	34.0	79.0*	i	5.8	i

Source: PubChem (several laboratories)
